Hits are enriched below; roughly 3.5% of the tested compounds scored in any of these assays.
APP 5'UTR act – APP 5'UTR luciferase reporter activation. SH-SY5Y APP 5'UTR luciferase reporter, luminescence; zero percent = DMSO vehicle wells. activation, % at 2 µM. hit rate 1% among 190,000;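 active = activation above a set limit, based on mean plus 3 SD of controls, cut at about 140% in these data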
NF-kB neuron act – compounds increasing NF-kB expression in human neuronal cells. NF-kB reporter expression; stronger effect = higher value. fold change at 12.5 µM. hit rate 1.6% among 190,000. AID 1239; in the data active = fold change above about 3.3
Pf gametocyte – inhibitors of late stage P. falciparum gametocyte viability | P. falciparum stage V gametocytes, ATP luminescence, 24 h | inhibition, % at 10.9 µM | hit rate 0.065% among 150,000 | AID 743093;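 active = inhibition above the mean plus 3 SD of compounds within the control limits, set per campaign, cut at about 38% in these data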;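 note: 0% = DMSO wells and 100% = medium only without gametocytes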
FLuc inh counter – Photinus pyralis luciferase inhibition counter-screen; ATPLite firefly luciferase biochemical luminescence, 10 min; inhibition, % at 10 µM; hit rate 1.5% among 200,000; AID 1006;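 active = inhibition above about 50% when tested at 10 µM, limit read from the data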
Target sequence (P08659 whole entry, looked up): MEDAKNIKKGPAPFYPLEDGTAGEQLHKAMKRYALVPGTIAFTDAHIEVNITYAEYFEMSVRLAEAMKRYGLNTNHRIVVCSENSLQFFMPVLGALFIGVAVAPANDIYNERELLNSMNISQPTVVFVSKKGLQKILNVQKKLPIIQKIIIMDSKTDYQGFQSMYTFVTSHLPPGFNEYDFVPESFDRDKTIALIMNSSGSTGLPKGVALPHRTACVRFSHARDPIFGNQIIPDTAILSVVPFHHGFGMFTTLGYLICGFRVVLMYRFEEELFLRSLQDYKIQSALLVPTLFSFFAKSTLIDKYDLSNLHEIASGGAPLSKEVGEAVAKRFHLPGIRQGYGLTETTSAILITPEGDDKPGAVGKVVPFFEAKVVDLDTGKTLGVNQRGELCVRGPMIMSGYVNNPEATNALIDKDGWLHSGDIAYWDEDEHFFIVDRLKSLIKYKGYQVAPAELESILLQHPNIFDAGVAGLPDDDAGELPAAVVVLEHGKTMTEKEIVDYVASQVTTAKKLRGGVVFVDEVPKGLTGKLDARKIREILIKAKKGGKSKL
STAT1 act – STAT1 signaling activation. AID 932. hit rate 2.6% among 200,000. activation (% of control), % at 5.5 µM. NIH 3T3 STAT1-luciferase reporter, IFN-gamma, luminescence; 100% = IFN-gamma alone, no compound;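 active = activation above the screen-wide mean activation plus 3 SD, cut at about 130% in these data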;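 note: raw ratio to IFN-gamma control signal so 100% means no change and 0% no light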
FLuc act counter – affects firefly luciferase, flagging false hits in luciferase stimulation screens | ATPlite luciferase biochemical, luminescence, 10 min; 0 = ATP-free wells, 1 = DMSO control | 200,000 tested, under 10 active | activation factor at 10 µM | AID 1027;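 active = luciferase activation factor, scaled between plate controls, of at least 2 with compound at 10 µM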
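Assay system: Luciferase/luciferin detection reagent, cell-free biochemical luciferase assay / Also added: ATP substrate / Schedule: 10 min at ambient temperature / Measured by: luminescence measurement of luciferase light output / Benchmarks: low control with PBS replacing ATP, high control enzyme plus ATP without compound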
* marks the source's active call; other numbers are inactive results.

Results for c1ccc(N2CCN(c3nc4cc5c(cc4s3)OCO5)CC2)cc1 ?
APP 5'UTR act: 80; NF-kB neuron act: 3.8*; FLuc inh counter: 29; STAT1 act: 146*; FLuc act counter: 0.7

How did COc1ccc(C=O)cc1CSc1nnc(COc2cccc3cccnc23)o1 do in these assays?
APP 5'UTR act: -13; NF-kB neuron act: 1.1; Pf gametocyte: 0; FLuc inh counter: -6; STAT1 act: 90; FLuc act counter: 1.1

How did COc1ccc2nccc(/C=C/c3ccnc4ccc(OC)cc34)c2c1 do in these assays?
Pf gametocyte: -13

What do the screens show for `C/C(=N/NC(=O)c1ccc2c(c1)OCO2)c1cccc(NC(=O)C(C)(C)C)c1`?
APP 5'UTR act: -2; NF-kB neuron act: 1.5; FLuc inh counter: 53*; STAT1 act: 101; FLuc act counter: 0.5

Results for N#CCc1ccc(OC(=O)c2ccncc2)cc1 ?
Pf gametocyte: 5

What do the screens show for `COc1ccc(-c2nsc3c(N4CCCCC4C)ncnc23)cc1` (centres undefined)?
APP 5'UTR act: -34; NF-kB neuron act: 0.19; Pf gametocyte: -15; FLuc inh counter: 91*; STAT1 act: 24; FLuc act counter: 0.1

What do the screens show for `Fc1ccc(-n2ncc3c(SCc4cccnc4)ncnc32)cc1`?
APP 5'UTR act: 90; NF-kB neuron act: 3.4*; Pf gametocyte: -10; FLuc inh counter: 28; STAT1 act: 118; FLuc act counter: 0.7

How did CCC(=O)Nc1cccc(C(=O)/C=C/c2cccs2)c1 do in these assays?
APP 5'UTR act: 46; NF-kB neuron act: 2.6; Pf gametocyte: -2; FLuc inh counter: 14; STAT1 act: 102; FLuc act counter: 0.9

How did O=C1CCCCC1C(=O)c1cn(-c2ccc(Cl)c(Cl)c2)nn1 (centres undefined) do in these assays?
APP 5'UTR act: 19; NF-kB neuron act: 1.8; Pf gametocyte: -22; FLuc inh counter: 5; STAT1 act: 129*; FLuc act counter: 0.9

Results for N/C(=N\OC(=O)c1cccc(Br)c1)c1ccncc1 ?
APP 5'UTR act: 39; Pf gametocyte: -17; FLuc inh counter: 39; STAT1 act: 127; FLuc act counter: 0.6

How did N#Cc1c(NC(=S)NC(=O)c2ccccc2)sc2c1CCCC2 do in these assays?
APP 5'UTR act: 38; NF-kB neuron act: 1.2; Pf gametocyte: -1; FLuc inh counter: 13; STAT1 act: 111; FLuc act counter: 0.9

How did CCN1CCN(c2ccc(NC(=O)c3cccc(F)c3)cc2Cl)CC1 do in these assays?
APP 5'UTR act: 91; NF-kB neuron act: 2.1; Pf gametocyte: -7; FLuc inh counter: 1; STAT1 act: 136*; FLuc act counter: 1

What do the screens show for `CCOC(=O)c1sc(NC(=O)CSc2ccccn2)c(C#N)c1C`?
APP 5'UTR act: 2; NF-kB neuron act: 3.8*; FLuc inh counter: -5; STAT1 act: 104; FLuc act counter: 1.1

Results for O=c1cc(-c2ccc3c(c2)OCCO3)oc2ccc(Cl)cc12 ?
APP 5'UTR act: 214*; NF-kB neuron act: 7.2*; Pf gametocyte: 1; FLuc inh counter: 50*; STAT1 act: 142*; FLuc act counter: 0.5

How did Fc1ccc(CSc2nnc(-c3cccs3)o2)cc1 do in these assays?
APP 5'UTR act: 24; NF-kB neuron act: 2.2; Pf gametocyte: 7; FLuc inh counter: 0; STAT1 act: 118; FLuc act counter: 1

What do the screens show for `CC(/C=N/NC(=O)CSc1ccccn1)=C\c1ccc(C(C)C)cc1`?
APP 5'UTR act: 37; NF-kB neuron act: 1.5; Pf gametocyte: -4; FLuc inh counter: -2; STAT1 act: 124; FLuc act counter: 1

Results for C=CCc1c(C)nc(-c2ccccc2)nc1N/N=C/c1ccncc1 ?
APP 5'UTR act: 18; NF-kB neuron act: 0.48; Pf gametocyte: 8; FLuc inh counter: 53*; STAT1 act: 108; FLuc act counter: 0.5

What do the screens show for `Cc1cccc(-c2cc3nc4c(c(N5CCOCC5)n3n2)CCCC4)c1`?
APP 5'UTR act: 183*; NF-kB neuron act: 1.4; Pf gametocyte: 16; FLuc inh counter: 30; STAT1 act: 116; FLuc act counter: 0.7

How did O=C(Nc1cccc([N+](=O)[O-])c1)c1ccncc1 do in these assays?
APP 5'UTR act: 15; NF-kB neuron act: 0.94; Pf gametocyte: -21; FLuc inh counter: -5; STAT1 act: 107; FLuc act counter: 1

Results for CC1=Nc2ccccc2N=C(NC(=O)c2ccccc2)C1c1ccc(Cl)cc1 (centres undefined) ?
APP 5'UTR act: 5; NF-kB neuron act: 0.57; Pf gametocyte: 3; FLuc inh counter: -3; STAT1 act: 88; FLuc act counter: 1

From PubChem BioAssay
